GPR7 antag – GPR7 receptor antagonists, primary screen, cell-based, fluorescence, single concentration; GPR7-expressing cells, fluorescence antagonist assay; AID 1861, 2009; 1.1% of 290,000 active; inhibition, % at 4.4 µM; in the data active = inhibition above about 16%, passing the limit was not always enough;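 also: cells stimulated with the agonist NPW; 0% = agonist with vehicle and 100% = vehicle without agonist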
HCV core dimer – inhibitors of HCV core protein dimerization, primary screen, biochemical, TR-FRET, high-throughput. TR-FRET GST/Flag-core106 dimerization, 1536-well. inhibition, % at 5 µM. 0.33% of 300,000 active. AID 1899, 2009;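 active = inhibition above the mean of all tested compounds plus 3 SD, set per screening campaign, cut at about 45% in these data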
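Assay system: Tagged HCV core106 pair (GST and Flag) | Buffer or medium: KF-containing HEPES buffer, pH 7.45, DTT, CHAPS, BSA | Also added: Eu donor and XL665 acceptor anti-tag antibodies | Dosing: One concentration, 5 µM, in 0.5% DMSO | Timing: 4 h at 22.5 °C | Technique: TR-FRET 671 and 617 nm emission | Repeats: Singlicate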
HCV NS3 hel inh – inhibitors of HCV NS3 helicase, primary screen, biochemical, Cy5 molecular beacon fluorescence. Hepatitis C virus NS3 helicase. NS3 helicase DNA unwinding. inhibition, % at 10.9 µM. 0.56% of 290,000 active;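 active = inhibition above the mean of all tested compounds plus 3 SD, set per campaign, cut at about 35% in these data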;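 also: 0% = DMSO wells and 100% = thioflavine S control wells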
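Test system: hepatitis C virus NS3 helicase domain fragment enzyme. Also added: annealed dual-labelled DNA beacon duplex, ATP-started. Timing: 60 min unwinding reaction at 25 °C after ATP addition. Technique: Cy5 fluorescence. Measure: % inhibition of unwinding.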
pCIP destab – p/CIP-EGFP fusion destabilizers, primary screen, fluorescence, F442A cells | 16 h | decrease of EGFP signal, % at 10 µM | 0.01% of 290,000 active;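 active = EGFP signal decrease of at least 30% at 10 µM or well 3 SD below plate mean, unless failing retest; inactive = the rest, including hits failing retest or dose response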
DNA FID counter-1 – compounds displacing fluorescent DNA intercalator, primary screen, artefact control for HCV NS3 helicase inhibitor project, biochemical, FID fluorescence. DNA fluorescent intercalator displacement. inhibition, % at 7.9 µM. 0.17% of 290,000 active;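 also: 0% = vehicle and 100% = reference compound; higher means more ethidium bromide displaced from hairpin DNA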
NS3 hel confirm – HCV NS3 helicase inhibitors, retest, confirmation, biochemical, Cy5 molecular beacon fluorescence, triplicate. AID 1943, 2009. inhibition, % at 10.9 µM. NS3 helicase DNA unwinding. shares compounds with HCV NS3 hel inh. 31% of 1,600 active;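 active = inhibition above the mean of all tested compounds plus 3 SD, cutoff set per campaign, cut at about 36% in these data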
DNA FID counter-2 – compounds displacing fluorescent DNA intercalator, artefact control for HCV NS3 helicase inhibitor project, biochemical, FID fluorescence, triplicate | 4% of 1,600 active | inhibition, % at 7.9 µM | AID 1945, 2009 | DNA fluorescent intercalator displacement | shares compounds with HCV NS3 hel inh;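 also: 0% = vehicle and 100% = reference compound; higher means more displacement of ethidium bromide from the DNA hairpin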
FID counter DR – compounds displacing fluorescent intercalator from DNA, dose response, counter-screen for HCV NS3 helicase inhibitor project, biochemical, fluorescence | shares compounds with HCV NS3 hel inh | fluorescent intercalator displacement from DNA | IC50, µM | 120 tested, under 10 active; call rule not given here
Active calls of the source: *; i = inactive; / = no result shown. Compounds with a hit are over-represented: about 1.9% of the library has one in this group of screens. Rule as the data show it, unless noted: active = inhibition above about 37%; inactive = the rest.

SMILES	GPR7 antag	HCV core dimer	HCV NS3 hel inh	pCIP destab	DNA FID counter-1	NS3 hel confirm	DNA FID counter-2	others
O=C(O)CCc1ccc(-c2ccc(Cl)cc2)n1Cc1ccco1	-1.5	13.0	36.4*	3.7	-23.6	68.0*	-26.5
CCCCCOC(=O)Cn1c(=O)oc2ccccc21	-1.4	-7.0	7.6	9.2	-11.2	/	/
O=C(CSc1nnc(-c2ccc(O)cc2)n1-c1ccccc1)CC(=O)Nc1ccccc1	-5.7	10.5	36.7*	-5.5	-17.7	-12.3	-56.7
O=c1nc(Nc2ccc(Br)cc2)sc2ccc([N+](=O)[O-])cc12	2.1	28.0	9.2	-4.3	2.2	/	/
CC(=O)OCC1=C(C(=O)O)N2C(=O)C(NC(=O)c3ccc(COc4c(C)cccc4Cl)o3)C2SC1 (configuration not stated)	-13.3	14.2	38.5*	1.6	-38.0	46.3*	-15.8
O=S(=O)(O)c1ccc(N=Nc2ccccc2)cc1	0.2	-3.8	0.8	10.1	-3.8	/	/
N/C(CC(=O)Nc1cc(C(F)(F)F)ccc1Cl)=N\O	-12.4	-12.4	18.9	-6.0	-6.2	-3.8	8.2
C(=C\c1ccccc1)/C=N/Nc1ccc2nncn2n1	16.2	-6.7	44.2*	-1.8	-4.7	-13.6	-19.5
Cc1ccc(N(Cc2ccccc2)C(=O)CN2C(=O)NC3(CCCC3)C2=O)cc1	-7.9	10.7	-6.9	1.6	-47.8	/	/
Cc1ccc(/C=C/C(=O)c2ccccc(=O)c2O)c(C)c1	2.2	23.6	37.5*	-0.6	-16.6	77.1*	16.6	FID counter DR=>79.4
COc1ccc(NS(=O)(=O)c2cccc(C(=O)NNC(=O)c3cccn3C)c2)cc1	-14.8	70.6*	30.1	-2.7	-5.6	/	/
CC(C)N1CCN(Cc2ccc(Sc3nncn3C)o2)CC1CCO (configuration not stated)	-4.4	-1.5	-2.1	-4.3	-2.0	/	/
O=C(NC1CCCC1)c1ccc2nc(-c3ccco3)c(-c3ccco3)nc2c1	-12.3	24.2	36.7*	-13.5	-16.7	115.4*	14.8	FID counter DR=>79.4
Cc1c(N=C2N=C(NC(=O)NC(C)(C)C)c3ccccc32)c(=O)n(-c2ccccc2)n1C	6.1	2.1	57.7*	3.8	0.7	-11.6	-33.1
O=C(NCC1CCCO1)c1ccc(NC(=O)c2ccc([N+](=O)[O-])cc2)cc1 (configuration not stated)	-9.1	-15.8	7.6	11.0	-1.8	/	/
O=c1cc2oc3cc(O)c(O)cc3c(-c3ccccc3[N+](=O)[O-])c-2cc1O	2.5	-28.6	63.9*	-12.6	-19.1	108.7*	30.6	FID counter DR=>79.4
CCCCN(CCCC)c1ccc(C(=O)c2ccccc2C(=O)O)c(O)c1	7.8	22.2	60.2*	-6.9	-26.3	75.6*	-13.7
CC(OC(=O)c1oc2ccccc2c1COc1ccccc1)C(N)=O (configuration not stated)	-2.3	1.4	-4.1	15.3	-17.4	/	/
N#C/C(=C\c1ccc(O)c(O)c1)S(=O)(=O)c1ccccc1	11.7	-6.2	37.6*	-2.2	-11.9	58.3*	17.0	FID counter DR=>79.4
O=C(O)C(Cc1ccccc1)Nc1ccc([N+](=O)[O-])cc1[N+](=O)[O-] (configuration not stated)	0.4	20.5	38.4*	-26.4	1.0	-22.8	4.0
O=C(Nc1nnc(C2=COCCO2)o1)c1cccc(Br)c1	-7.2	-4.1	38.8*	-14.9	-10.9	-7.7	3.9
Cc1ccc2nc(-c3cccc(NS(C)(=O)=O)c3)cc(-c3ccccc3)c2c1	-19.7	0.6	-9.2	6.6	-10.2	/	/
COc1ccc2cc(Br)ccc2c1CC(=O)NCCCN1CCOCC1	/	-4.9	/	/	/	/	/
Cc1cc(C(=O)CSc2nc3ccccc3c(=O)n2C)c(C)n1Cc1ccc2c(c1)OCO2	-6.8	27.4	40.0*	3.5	-0.2	2.0	-18.2
O=C(CSc1nc2cc([N+](=O)[O-])ccc2n1-c1ccccc1)NCc1ccc2c(c1)OCO2	13.2	22.6	40.4*	-11.9	-24.2	28.4	4.0
SMILES	GPR7 antag	HCV core dimer	HCV NS3 hel inh	pCIP destab	DNA FID counter-1	NS3 hel confirm	DNA FID counter-2	others
CCC1=C(c2ccc(C)cc2)S(=O)(=O)N=C1N1CCC(C(=O)NCCCN2CCCCC2)CC1	-4.2	-8.0	-16.3	-3.4	9.8	/	/
COc1ccc(C2CC(c3ccccc3)=NN2c2ccc(/C=N/NC(=O)c3ccncc3)cc2)cc1 (configuration not stated)	-9.4	47.7*	3.6	-14.1	-4.7	/	/
COc1cc(/C=N/NC(N)=O)cc([N+](=O)[O-])c1O	-6.8	-37.9	38.9*	-3.5	1.5	-12.2	5.4
CNC(=O)c1c(NC(=O)C2=COCCO2)sc2c1CCCC2	-8.3	5.2	2.6	-11.2	-11.9	/	/
Cc1ccc(S(=O)(=O)/N=C2/NC(=O)/C(=C\c3ccco3)S2)cc1	-3.6	7.7	37.5*	0.9	-21.0	66.7*	-2.5
CCCCNC(=S)N(CCCN(C)C)Cc1cc2cc3c(cc2[nH]c1=O)OCO3	-7.1	6.0	-3.3	-18.0	2.5	/	/
CCN(CC)CCn1cnc2c([nH]c3cccc(OC)c32)c1=O	-16.9	-1.6	41.5*	-8.3	-8.9	-16.0	2.3
NNc1nc2sc3c(c2c(=O)n1Cc1ccccc1)CCC3	-8.3	20.3	43.6*	-4.5	-10.7	10.1	-16.3
CNc1ccc(Br)cc(C(=O)/C=C/c2cc(OC)ccc2OC)c1=O	10.2	24.3	40.5*	-0.7	-22.3	61.0*	-9.4	FID counter DR=>79.4
O=Nc1[nH]c(=O)c(/C=C(\O)c2ccccc2)nc1NO	-4.7	/	8.6	-11.8	-8.2	/	/
C=C(C)CN(CC)C(=O)CN1C(=O)NC(C)(c2ccc3ccccc3c2)C1=O (configuration not stated)	-3.2	-2.2	0.1	-2.8	-38.1	/	/
Cc1cc(-c2csc(NC(=O)c3ccccc3C(F)(F)F)n2)c(C)n1Cc1ccccc1	-9.3	37.1	49.8*	-7.0	-10.3	6.4	-0.3
O=C(CCCOc1ccc(Cl)cc1Cl)NN1CCOCC1	-7.3	-6.5	-15.9	-19.7	-6.5	/	/
